The values that follow come from ChEMBL document CHEMBL1773058, “Synthesis of 4β-carbamoyl epipodophyllotoxins as potential antitumour agents” (2011).

Structures are written as SMILES. Activity calls are given as the source filed them. The calls are words filed in the database; no cut-off is given here.

The subject of experiment [1] is ZR-75-1. Briefly: Growth inhibition of human ZR-75-1 cells after 48 hrs by sulforhodamine B assay. Type of experiment: functional. To be noted: ZR-75-1, 48 h. The essentials: (§1)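 Cells grown in RPMI-1640 (2 mM glutamine, pH 7.4, 10% FCS, penicillin/streptomycin) at 37 °C, 5% CO2. Subconfluent cells trypsinised, used at >97% viability (trypan blue), plated and grown 24 h, then exposed to test materials 48 h in triplicate. Fixed with TCA at 4 °C for 1 h, stained 30 min with 0.4% SRB in 1% acetic acid, dye solubilised in 10 mM Tris pH 10.4, OD read at 540 nm. GI50 reported.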
For orientation: In SRB staining, fixed cells bind dye roughly in proportion to their protein.

In experiment [2] the test system is MCF7. Briefly: Growth inhibition of human MCF7 cells after 48 hrs by sulforhodamine B assay. Type of experiment: functional. To be noted: MCF7, 48 h. Put shortly: as §1
In experiment [3] the test system is KB. Briefly: Growth inhibition of human KB cells after 48 hrs by sulforhodamine B assay. Type of experiment: functional. The essentials:
as §1

The nature of experiment [4]: Growth inhibition of human Gurav cells after 48 hrs by sulforhodamine B assay. Type of experiment: functional. Put shortly: as §1
The nature of experiment [5]: Growth inhibition of human DWD cells after 48 hrs by sulforhodamine B assay. Type of experiment: functional. Put shortly: as §1
The test system of experiment [6] is COLO 205. Briefly: Growth inhibition of human COLO205 cells after 48 hrs by sulforhodamine B assay. To be noted: COLO 205, 48 h. Type of experiment: functional. The essentials: as §1
Experiment [7] relates to A549. Briefly: Growth inhibition of human A549 cells after 48 hrs by sulforhodamine B assay. Type of experiment: functional. To be noted: A549, 48 h. Put shortly:
as §1

Experiment [8] has as its system HOP-62. Briefly: Growth inhibition of human HOP62 cells after 48 hrs by sulforhodamine B assay. In kind it is functional. To be noted: HOP-62, 48 h. The essentials: as §1
Experiment [9] relates to PC-3. Briefly: Growth inhibition of human PC3 cells after 48 hrs by sulforhodamine B assay. Type of experiment: functional. Particulars: PC-3, 48 h. The essentials:
as §1

The test system of experiment [10] is SiHa. Briefly: Growth inhibition of human SiHa cells after 48 hrs by sulforhodamine B assay. In kind it is functional. The essentials: as §1
Experiment [11] relates to A2780. Briefly: Growth inhibition of human A2780 cells after 48 hrs by sulforhodamine B assay. In kind it is functional. To be noted: A2780, 48 h. Put shortly: as §1
The target in experiment [12] is DNA topoisomerase 2-alpha (Homo sapiens) (UniProt P11388). Briefly: Inhibition of topoisomerase 2 assessed as inhibition of relaxation of supercoiled pBR322 plasmid DNA at 10 uM to 1 mM by ethidium bromide staining. The essentials:
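Topo II relaxation reaction stopped with 10% SDS, then proteinase K treatment and extraction with chloroform/isoamyl alcohol (24:1). Products resolved on 1% agarose gel in TAE (40 mM Tris-acetate pH 8.0, 1 mM EDTA) and stained with 0.5 µg/ml ethidium bromide.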

Sequence of DNA topoisomerase 2-alpha (Homo sapiens) (P11388 whole entry): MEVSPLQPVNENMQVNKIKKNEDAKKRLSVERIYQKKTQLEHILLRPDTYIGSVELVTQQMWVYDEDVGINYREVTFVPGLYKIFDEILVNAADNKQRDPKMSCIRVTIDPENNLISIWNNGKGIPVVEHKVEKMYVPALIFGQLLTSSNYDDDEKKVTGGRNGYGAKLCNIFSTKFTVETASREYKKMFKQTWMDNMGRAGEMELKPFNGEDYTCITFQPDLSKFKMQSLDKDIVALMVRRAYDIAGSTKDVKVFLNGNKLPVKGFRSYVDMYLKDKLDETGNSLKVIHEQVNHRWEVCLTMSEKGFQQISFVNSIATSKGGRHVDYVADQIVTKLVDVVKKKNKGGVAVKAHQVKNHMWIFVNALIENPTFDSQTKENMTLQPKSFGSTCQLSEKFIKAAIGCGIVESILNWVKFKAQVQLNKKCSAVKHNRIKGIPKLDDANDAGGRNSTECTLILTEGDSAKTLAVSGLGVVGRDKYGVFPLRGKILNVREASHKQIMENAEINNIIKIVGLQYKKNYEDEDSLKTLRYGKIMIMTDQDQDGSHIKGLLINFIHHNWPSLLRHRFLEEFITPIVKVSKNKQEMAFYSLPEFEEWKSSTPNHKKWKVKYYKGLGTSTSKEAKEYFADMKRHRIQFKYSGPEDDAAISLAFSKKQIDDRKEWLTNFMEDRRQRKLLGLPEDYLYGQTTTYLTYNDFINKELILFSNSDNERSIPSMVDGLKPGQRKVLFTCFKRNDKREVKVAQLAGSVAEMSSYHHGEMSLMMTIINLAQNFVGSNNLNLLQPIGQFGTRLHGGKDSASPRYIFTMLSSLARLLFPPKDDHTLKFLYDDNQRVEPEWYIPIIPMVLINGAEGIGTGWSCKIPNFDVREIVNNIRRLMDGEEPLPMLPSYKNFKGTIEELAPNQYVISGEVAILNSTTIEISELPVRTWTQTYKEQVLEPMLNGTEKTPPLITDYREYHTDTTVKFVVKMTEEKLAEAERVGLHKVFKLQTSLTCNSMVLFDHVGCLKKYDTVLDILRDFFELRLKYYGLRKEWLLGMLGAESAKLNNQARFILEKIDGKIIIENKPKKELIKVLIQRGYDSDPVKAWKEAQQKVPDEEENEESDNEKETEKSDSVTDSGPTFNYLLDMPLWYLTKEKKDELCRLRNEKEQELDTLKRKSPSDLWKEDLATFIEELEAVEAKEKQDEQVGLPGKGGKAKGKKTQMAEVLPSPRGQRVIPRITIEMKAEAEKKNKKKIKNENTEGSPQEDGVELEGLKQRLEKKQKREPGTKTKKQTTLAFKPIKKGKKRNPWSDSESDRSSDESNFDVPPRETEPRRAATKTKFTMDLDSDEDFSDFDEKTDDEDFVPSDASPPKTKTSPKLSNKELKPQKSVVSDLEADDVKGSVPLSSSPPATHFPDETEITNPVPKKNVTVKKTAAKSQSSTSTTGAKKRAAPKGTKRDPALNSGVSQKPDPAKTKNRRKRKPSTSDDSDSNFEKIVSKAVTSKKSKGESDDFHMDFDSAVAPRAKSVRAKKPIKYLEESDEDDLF

The term GI50 denotes the concentration giving 50% growth inhibition. A low value points to more potent growth inhibition. As to `COc1cc([C@@H]2c3cc4c(cc3[C@@H](OC(=O)NCCN(C)C)[C@H]3COC(=O)[C@H]23)OCO4)cc(OC)c1OC`, the GI50 in [1] is less than 0.1 µM; in experiment [2] it was 0.11 µM; in experiment [3], 0.16 µM; in [4] it was 0.15 µM; in experiment [5] it was less than 0.1 µM; in experiment [6] it was 2.1 µM. The GI50 in [7] was less than 0.1 µM; in experiment [8], 0.12 µM; in experiment [9], 0.15 µM; in experiment [10] it was 2.1 µM; in experiment [11], 0.12 µM.
Turning to `CCCNC(=O)O[C@@H]1c2cc3c(cc2[C@@H](c2cc(OC)c(OC)c(OC)c2)[C@H]2C(=O)OC[C@@H]21)OCO3`, the GI50 in experiment [1] was 0.19 µM; in [2] it was 2 µM; in experiment [3], 2.1 µM; in experiment [4] it was 0.17 µM; in [5], 2 µM; in experiment [6], 2.7 µM. Besides, the GI50 in [7] is less than 0.1 µM; in experiment [8], 0.16 µM; in experiment [9] it was 0.17 µM; in experiment [10], 1.2 µM; in [11], 0.19 µM.
In the case of `COc1cc([C@@H]2c3cc4c(cc3[C@@H](OC(=O)N3CCOCC3)[C@H]3COC(=O)[C@H]23)OCO4)cc(OC)c1OC`, in experiment [12], the inhibition entry was “Active”. Besides, the GI50 was 0.14 µM in experiment [1]; 0.16 µM in experiment [2]; 0.12 µM in experiment [3]; 0.14 µM in experiment [4]; less than 0.1 µM in experiment [5]; 2.7 µM in experiment [6]. For the same molecule, the 50% growth inhibitory concentration (GI50) is less than 0.1 µM in [7]; 0.13 µM in experiment [8]; 0.16 µM in experiment [9]; 1.4 µM in experiment [10]; 0.13 µM in experiment [11].
Take `O=c1[nH]cc(F)c(=O)[nH]1` [FLUOROURACIL]: the GI50 in experiment [1] was 2.3 µM; in experiment [2] it was 2.8 µM; in experiment [3], 5.2 µM; in experiment [4], 3.1 µM; in experiment [5], 6.1 µM; in [6] it was 2.8 µM. Also, the GI50 in [7] came out at 2.4 µM; in experiment [8] it was 4.1 µM; in [9], 12 µM; in experiment [10] it was 6.3 µM; in experiment [11] it was 3.5 µM.
On to `COc1cc([C@@H]2c3cc4c(cc3[C@@H](OC(=O)NCC3CC3)[C@H]3COC(=O)[C@H]23)OCO4)cc(OC)c1OC`, for which the GI50 in experiment [1] stood at 0.19 µM; in experiment [2], 2.3 µM; in experiment [3], 2.4 µM; in experiment [4], 0.18 µM; in [5] it was 2 µM; in experiment [6], 2.5 µM. The GI50 in [7] is less than 0.1 µM; in experiment [8], 2.5 µM; in experiment [9], 2.3 µM; in experiment [10] it was 2.3 µM; in experiment [11], 2 µM.
With `COCCNC(=O)O[C@@H]1c2cc3c(cc2[C@@H](c2cc(OC)c(OC)c(OC)c2)[C@H]2C(=O)OC[C@@H]21)OCO3`, the GI50 was less than 0.1 µM in [1]; 0.15 µM in experiment [2]; 0.15 µM in [3]; 0.14 µM in experiment [4]; less than 0.1 µM in experiment [5]; 2.2 µM in [6]. In addition, the GI50 in [7] was less than 0.1 µM; in experiment [8] it was 0.12 µM; in [9], 0.16 µM; in experiment [10] it was 2.4 µM; in [11] it was 0.15 µM.
On to `COc1cc([C@@H]2c3cc4c(cc3[C@@H](O[C@@H]3O[C@@H]5CO[C@@H](C)O[C@H]5[C@H](O)[C@H]3O)[C@H]3COC(=O)[C@H]23)OCO4)cc(OC)c1O` [ETOPOSIDE], for which the concentration for 50% growth inhibition (GI50) came out at 0.2 µM in [1]; 2.1 µM in [2]; 0.3 µM in experiment [3]; 0.5 µM in experiment [4]; 0.6 µM in [5]; 0.13 µM in [6]. Also, the GI50 was 3.08 µM in [7]; 0.8 µM in experiment [8]; 2.6 µM in experiment [9]; 3.1 µM in experiment [10]; 1.3 µM in [11].
As to `COc1cc([C@@H]2c3cc4c(cc3[C@@H](OC(=O)NC(C)C)[C@H]3COC(=O)[C@H]23)OCO4)cc(OC)c1OC`, the GI50 in experiment [1] was 0.15 µM; in [2], 0.19 µM; in [3] it was 0.18 µM; in [4] it was 0.16 µM; in [5], less than 0.1 µM; in experiment [6], 2.7 µM. The GI50 in experiment [7] is less than 0.1 µM; in experiment [8], 2.1 µM; in experiment [9], 0.19 µM; in experiment [10], 0.19 µM; in experiment [11] it was 0.14 µM.
On to `C#CCNC(=O)O[C@@H]1c2cc3c(cc2[C@@H](c2cc(OC)c(OC)c(OC)c2)[C@H]2C(=O)OC[C@@H]21)OCO3`, for which the GI50 in experiment [1] was 0.14 µM; in [2] it was 0.19 µM; in [3], 0.17 µM; in [4], 0.14 µM; in [5] it was less than 0.1 µM; in [6], 2.7 µM. The GI50 in [7] was less than 0.1 µM; in experiment [8] it was 0.14 µM; in experiment [9] it was 0.16 µM; in [10] it was 1.9 µM; in experiment [11] it was 0.16 µM.
`COc1cc([C@@H]2c3cc4c(cc3[C@@H](OC(=O)NCc3ccc(C(F)(F)F)cc3)[C@H]3COC(=O)[C@H]23)OCO4)cc(OC)c1OC`: the GI50 worked out at 0.16 µM in [1]; 0.18 µM in experiment [2]; 0.18 µM in experiment [3]; 0.19 µM in experiment [4]; 2 µM in [5]; 0.15 µM in [6]. The 50% growth inhibitory concentration (GI50) in experiment [7] is less than 0.1 µM; in experiment [8] it was 2.3 µM; in [9] it was 2.1 µM; in experiment [10] it was 2 µM; in [11] it was 0.18 µM.
With `COc1cc([C@@H]2c3cc4c(cc3[C@@H](OC(=O)N(C)C)[C@H]3COC(=O)[C@H]23)OCO4)cc(OC)c1OC`, the GI50 in experiment [1] is 0.12 µM; in experiment [2], 0.16 µM; in experiment [3], 0.18 µM; in experiment [4], 0.17 µM; in [5], less than 0.1 µM; in experiment [6] it was 2.1 µM. Besides, the 50% growth inhibitory concentration (GI50) in experiment [7] is less than 0.1 µM; in experiment [8] it was 0.13 µM; in experiment [9], 0.15 µM; in [10], 2.1 µM; in experiment [11] it was 0.18 µM.
For the molecule `COc1cc([C@@H]2c3cc4c(cc3[C@@H](OC(=O)NCCc3c[nH]c5ccccc35)[C@H]3COC(=O)[C@H]23)OCO4)cc(OC)c1OC`, in experiment [12], the inhibition entry was “Active”. Also, the GI50 in [1] was 0.13 µM; in experiment [2], 0.16 µM; in experiment [3], 0.18 µM; in experiment [4], 0.12 µM; in [5], less than 0.1 µM; in experiment [6], 0.12 µM. Besides, the GI50 was less than 0.1 µM in [7]; 2.1 µM in [8]; 0.16 µM in [9]; 1.8 µM in experiment [10]; 0.11 µM in experiment [11].
